Results published in ChEMBL document CHEMBL1268917, “Synthesis and biological evaluation of radio-iodinated benzimidazoles as SPECT imaging agents for NR2B subtype of NMDA receptor” (Bioorg Med Chem, 2010).

How the values were obtained:
[1] = target: Glutamate receptor ionotropic, NMDA 2B (Rattus norvegicus, UniProt Q00960); assay: Displacement of [3H]ifenprodil from NR2B receptor in rat cortical synaptic membranes; format: cell membranes, Membrane
[2] = Octanol-buffer partition coefficient, log D of the compound at pH 7.4; format: physicochemical
[3] = target: Glutamate receptor ionotropic, NMDA 2B (Rattus norvegicus) (UniProt Q00960); assay: Binding affinity to NR2B receptor in rat cerebellum at 0.09 to 0.14 nM after 30 mins by autoradiography in presence of DTG relative to control; format: tissue-based; conditions: tested as the 125I-labelled form
Sequence of Glutamate receptor ionotropic, NMDA 2B (Rattus norvegicus) (Q00960 27-1482 limits assumed): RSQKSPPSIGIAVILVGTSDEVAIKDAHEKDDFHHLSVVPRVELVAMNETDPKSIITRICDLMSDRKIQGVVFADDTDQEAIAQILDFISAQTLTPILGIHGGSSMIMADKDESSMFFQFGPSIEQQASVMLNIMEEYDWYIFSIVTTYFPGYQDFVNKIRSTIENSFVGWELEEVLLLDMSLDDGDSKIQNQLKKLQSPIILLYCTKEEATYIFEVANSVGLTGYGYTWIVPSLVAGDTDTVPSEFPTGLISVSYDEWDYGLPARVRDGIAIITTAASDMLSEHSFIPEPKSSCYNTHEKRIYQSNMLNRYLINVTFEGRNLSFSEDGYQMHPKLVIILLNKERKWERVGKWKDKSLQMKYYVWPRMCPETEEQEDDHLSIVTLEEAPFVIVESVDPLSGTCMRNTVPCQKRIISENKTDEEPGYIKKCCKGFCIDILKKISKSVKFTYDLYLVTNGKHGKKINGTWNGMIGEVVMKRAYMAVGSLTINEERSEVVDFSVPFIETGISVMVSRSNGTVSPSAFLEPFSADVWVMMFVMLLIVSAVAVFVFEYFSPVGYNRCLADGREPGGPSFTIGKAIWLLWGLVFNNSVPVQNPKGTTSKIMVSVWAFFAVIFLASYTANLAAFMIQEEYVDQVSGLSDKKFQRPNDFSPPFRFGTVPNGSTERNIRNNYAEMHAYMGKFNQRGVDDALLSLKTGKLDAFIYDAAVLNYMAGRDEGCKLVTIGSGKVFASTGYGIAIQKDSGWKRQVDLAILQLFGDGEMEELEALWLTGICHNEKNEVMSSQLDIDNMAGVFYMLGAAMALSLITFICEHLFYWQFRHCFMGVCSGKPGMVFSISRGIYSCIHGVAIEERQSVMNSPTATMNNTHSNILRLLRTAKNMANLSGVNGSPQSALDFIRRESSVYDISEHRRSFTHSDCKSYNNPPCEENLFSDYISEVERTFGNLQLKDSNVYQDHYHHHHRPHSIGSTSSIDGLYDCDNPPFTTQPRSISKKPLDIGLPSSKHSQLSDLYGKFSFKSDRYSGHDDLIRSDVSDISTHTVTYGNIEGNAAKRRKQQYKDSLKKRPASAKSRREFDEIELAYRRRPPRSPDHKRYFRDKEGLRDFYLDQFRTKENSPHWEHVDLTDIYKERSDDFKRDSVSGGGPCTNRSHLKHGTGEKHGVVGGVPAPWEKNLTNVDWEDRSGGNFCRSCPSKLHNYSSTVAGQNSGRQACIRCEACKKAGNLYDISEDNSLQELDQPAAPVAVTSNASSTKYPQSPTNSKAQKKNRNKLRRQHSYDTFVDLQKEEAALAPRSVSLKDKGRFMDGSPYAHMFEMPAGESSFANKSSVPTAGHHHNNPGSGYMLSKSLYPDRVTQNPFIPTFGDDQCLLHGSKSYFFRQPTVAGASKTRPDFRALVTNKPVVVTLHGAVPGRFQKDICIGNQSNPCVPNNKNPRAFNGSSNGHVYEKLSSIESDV
Procedure, shortened: (§1)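 Rinsed three times 3 min in cold buffer with 1% BSA, dipped in cold water, air-dried, exposed to imaging plates; PSL per mm² in ROIs. Expressed as % control binding; at least triplicate slices from three rats.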

[4] = target: Glutamate receptor ionotropic, NMDA 2B (Rattus norvegicus) (UniProt Q00960); assay: Binding affinity to NR2B receptor in rat hippocampus at 0.09 to 0.14 nM after 30 mins by autoradiography in presence of prazosin relative to control; format: tissue-based; conditions: tested as the 125I-labelled form; procedure, shortened: as §1
[5] = target: Glutamate receptor ionotropic, NMDA 2B (Rattus norvegicus) (UniProt Q00960); assay: Binding affinity to NR2B receptor in rat hippocampus at 0.09 to 0.14 nM after 30 mins by autoradiography in presence of Ro-256981 relative to control; format: tissue-based; conditions: tested as the 125I-labelled form; procedure, shortened: as §1
[6] = target: Glutamate receptor ionotropic, NMDA 2B (Rattus norvegicus) (UniProt Q00960); assay: Binding affinity to NR2B receptor in rat cerebral cortex at 0.09 to 0.14 nM after 30 mins by autoradiography in presence of DTG relative to control; format: tissue-based; conditions: tested as the 125I-labelled form; procedure, shortened: as §1
[7] = target: Glutamate receptor ionotropic, NMDA 2B (Rattus norvegicus) (UniProt Q00960); assay: Binding affinity to NR2B receptor in rat hippocampus at 0.09 to 0.14 nM after 30 mins by autoradiography in presence of DTG relative to control; format: tissue-based; conditions: tested as the 125I-labelled form; procedure, shortened: as §1
[8] = target: Glutamate receptor ionotropic, NMDA 2B (Rattus norvegicus) (UniProt Q00960); assay: Binding affinity to NR2B receptor in rat cerebral cortex at 0.09 to 0.14 nM after 30 mins by autoradiography in presence of Ro-256981 relative to control; format: tissue-based; conditions: tested as the 125I-labelled form; procedure, shortened: as §1
[9] = target: Glutamate receptor ionotropic, NMDA 2B (Rattus norvegicus) (UniProt Q00960); assay: Binding affinity to NR2B receptor in rat cerebellum at 0.09 to 0.14 nM after 30 mins by autoradiography in presence of prazosin relative to control; format: tissue-based; conditions: tested as the 125I-labelled form; procedure, shortened: as §1
[10] = Lipophilicity, log P of the compound; format: physicochemical; conditions: octanol/water
[11] = target: Glutamate receptor ionotropic, NMDA 2B (Rattus norvegicus) (UniProt Q00960); assay: Binding affinity to NR2B receptor in rat cerebral cortex at 0.09 to 0.14 nM after 30 mins by autoradiography in presence of prazosin relative to control; format: tissue-based; conditions: tested as the 125I-labelled form; procedure, shortened: as §1
[12] = target: Glutamate receptor ionotropic, NMDA 2B (Rattus norvegicus) (UniProt Q00960); assay: Binding affinity to NR2B receptor in rat cerebellum at 0.09 to 0.14 nM after 30 mins by autoradiography in presence of Ro-256981 relative to control; format: tissue-based; conditions: tested as the 125I-labelled form; procedure, shortened: as §1

Sequence of Glutamate receptor ionotropic, NMDA 2B (Q00960 whole entry): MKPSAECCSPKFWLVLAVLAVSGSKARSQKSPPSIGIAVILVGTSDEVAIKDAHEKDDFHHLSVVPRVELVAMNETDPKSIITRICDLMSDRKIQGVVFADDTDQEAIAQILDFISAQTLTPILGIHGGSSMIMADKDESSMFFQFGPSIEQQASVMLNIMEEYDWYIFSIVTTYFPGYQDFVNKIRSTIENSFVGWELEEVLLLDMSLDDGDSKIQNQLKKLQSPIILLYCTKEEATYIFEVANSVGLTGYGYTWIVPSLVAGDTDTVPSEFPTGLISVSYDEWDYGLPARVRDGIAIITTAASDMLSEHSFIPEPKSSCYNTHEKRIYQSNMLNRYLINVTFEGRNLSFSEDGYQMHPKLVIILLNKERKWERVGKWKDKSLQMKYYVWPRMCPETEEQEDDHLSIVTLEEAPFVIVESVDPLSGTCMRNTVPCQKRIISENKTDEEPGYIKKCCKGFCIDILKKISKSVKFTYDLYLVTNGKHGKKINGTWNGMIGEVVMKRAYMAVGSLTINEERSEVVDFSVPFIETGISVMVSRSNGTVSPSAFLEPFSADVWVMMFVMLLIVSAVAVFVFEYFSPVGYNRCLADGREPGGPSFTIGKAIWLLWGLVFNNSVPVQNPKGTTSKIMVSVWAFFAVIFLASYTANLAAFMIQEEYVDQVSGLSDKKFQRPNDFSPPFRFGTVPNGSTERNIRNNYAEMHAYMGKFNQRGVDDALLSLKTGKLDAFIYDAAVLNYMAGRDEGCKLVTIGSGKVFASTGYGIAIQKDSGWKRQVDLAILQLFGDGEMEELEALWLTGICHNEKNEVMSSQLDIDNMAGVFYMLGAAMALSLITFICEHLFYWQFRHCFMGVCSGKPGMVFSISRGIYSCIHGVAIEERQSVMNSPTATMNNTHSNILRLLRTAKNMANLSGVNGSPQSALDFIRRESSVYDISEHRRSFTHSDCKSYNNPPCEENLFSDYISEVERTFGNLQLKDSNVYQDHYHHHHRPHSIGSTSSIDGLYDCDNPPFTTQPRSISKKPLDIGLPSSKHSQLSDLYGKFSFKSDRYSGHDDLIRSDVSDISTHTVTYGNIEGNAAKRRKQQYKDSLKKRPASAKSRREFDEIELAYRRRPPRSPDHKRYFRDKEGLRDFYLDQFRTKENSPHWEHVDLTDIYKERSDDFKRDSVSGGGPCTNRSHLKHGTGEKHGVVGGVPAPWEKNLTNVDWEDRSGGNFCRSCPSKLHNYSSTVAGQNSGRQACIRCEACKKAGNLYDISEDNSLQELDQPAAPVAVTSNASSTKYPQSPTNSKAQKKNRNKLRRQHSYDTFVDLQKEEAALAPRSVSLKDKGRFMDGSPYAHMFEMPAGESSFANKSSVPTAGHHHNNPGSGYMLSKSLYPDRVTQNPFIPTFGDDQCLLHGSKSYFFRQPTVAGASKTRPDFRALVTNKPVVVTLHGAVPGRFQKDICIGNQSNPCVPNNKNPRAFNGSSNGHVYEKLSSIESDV

Structure (SMILES)	Ki [1]	logD [2]	Activity [3]	Activity [4]	Activity [5]	Activity [6]	Activity [7]	Activity [8]	Activity [9]	logP [10]	Activity [11]	Activity [12]
Oc1ccc2nc(CN3CCC(Oc4ccc(I)cc4)CC3)[nH]c2c1	0.0325 µM	3.74	–	–	–	–	–	–	–	–	–	–
Oc1ccc2nc(CN3CCC(Cc4ccc(I)cc4)CC3)[nH]c2c1	0.00728 µM	3.95	101%	92.6%	50.9%	93.5%	105%	58.3%	103%	3.95	95.6%	91.8%
